RanGTP-Impb inh: inhibitors of RanGTP-importin-beta interaction, primary screen, biochemical, FRET, CFP-Ran, YFP-importin-beta, homogeneous; 300,000 tested, 1.1% active; AID 2216; inhibition, % (no concentration beside the values); cell-free CFP-Ran/YFP-importin-beta FRET ratio;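 active = more than half of the replicate wells show a fall in the fluorescence ratio signal beyond about 16%, limit read from the data, passing the limit was not always enough; inconclusive = exactly half of the replicate wells pass the set limit; inactive = fewer than half of replicates pass the limit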;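 note: 0% = DMSO wells and 100% = Ran loaded with GDP instead of GTP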
EBV gp42 inh: blocks Epstein-Barr virus glycoprotein 42 binding. Q1HVG2. Fluorescence polarization binding assay, mP read-out. inhibition, % (tested at 21.74 µM). 220,000 tested, 0.42% active. AID 1085; in the data active = inhibition above about 50%
Runt-CBFb FRET: inhibitors of human RUNX1 Runt domain binding to CBFb; 220,000 tested, 0.46% active; AID 1496; inhibition, % at 20 µM; Cerulean-Runt/Venus-CBFb FRET ratio 530/480, 1 h; Q01196+Q13951;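 active = inhibition over about 50% at 20 µM in the single-dose screen, limit read from the data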;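 note: 0% = DMSO wells and 100% = excess unlabeled CBFb competitor control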
Target sequence (Q01196 whole entry, looked up, the tested form may be a part): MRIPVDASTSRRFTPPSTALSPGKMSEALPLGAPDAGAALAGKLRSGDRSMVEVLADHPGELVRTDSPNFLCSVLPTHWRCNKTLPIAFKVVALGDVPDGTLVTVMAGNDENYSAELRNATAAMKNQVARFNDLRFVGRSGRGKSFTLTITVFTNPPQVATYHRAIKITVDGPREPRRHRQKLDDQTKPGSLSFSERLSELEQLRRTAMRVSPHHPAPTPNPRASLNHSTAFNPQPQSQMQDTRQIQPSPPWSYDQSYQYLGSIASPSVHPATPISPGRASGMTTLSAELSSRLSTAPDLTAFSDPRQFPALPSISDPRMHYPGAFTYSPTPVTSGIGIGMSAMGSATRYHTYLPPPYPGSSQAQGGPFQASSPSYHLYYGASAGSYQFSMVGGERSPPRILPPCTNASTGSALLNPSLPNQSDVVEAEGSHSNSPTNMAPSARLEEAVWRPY
Target sequence (Q13951 whole entry, looked up, the tested form may be a part): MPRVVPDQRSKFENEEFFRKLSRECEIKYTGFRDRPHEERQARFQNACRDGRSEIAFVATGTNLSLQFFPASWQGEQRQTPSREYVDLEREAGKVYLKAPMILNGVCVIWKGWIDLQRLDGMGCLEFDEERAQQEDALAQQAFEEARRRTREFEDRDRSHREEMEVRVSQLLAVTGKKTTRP
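Buffer or medium: Tris pH 7.5 buffer with BSA. Assay system: Cerulean-labeled Runt domain protein. Amount: each fluorescent fusion protein 100 nM. Read-out basis: loss of energy transfer signal. Incubation: 1 h compound exposure, room temperature. Probe or stimulus: Venus-CBFb binding partner, 100 nM. Detection: FRET, excitation 422 nm, emission at 530 and 480 nm.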
MEX-5 binding: C. elegans MEX-5 TCR-2 RNA binding activity; Q9XUB2; MEX-5/FITC-TCR2 RNA binding, fluorescence polarization; active compounds read low; activity score (negative = inhibition of binding), % at 10 µM; 300,000 tested, 0.38% active; AID 1832;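 active = inhibition past about -25% in most replicates, and total fluorescence under double the plate's negative control median, limit read from the data; inconclusive = replicates evenly split on the limit, or fluorescence at least double controls; inactive = too little inhibition in most replicates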;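 note: 0% = DMSO and -100% = 5 µM competing unlabeled TCR2 RNA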
LANA-H2A inh: blocks KSHV LANA binding to histone H2A/H2B; inhibition, % (test concentration not listed); 320,000 tested, 0.6% active; cell-free LANA-H2A/H2B peptide, fluorescence polarization; Q9QR71; in the data active = inhibition mostly above about 10%, no sharp cut-off; inactive = mostly below about 6.7%
Runt-SMMHC FRET: Runt domain-CBFb-SMMHC interaction inhibition; Q01196+Q13951; Cerulean-Runt/Venus-CBFb-SMMHC FRET ratio 530/480, 1 h; 220,000 tested, 0.74% active; inhibition, % at 20 µM;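 active = mean inhibition across duplicate retests at 20 µM reaching about 50%, limit read from the data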;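 note: 0% = DMSO wells and 100% = wells with excess untagged CBFb-SMMHC; inhibitors lower the FRET ratio by blocking Runt binding to CBFb-SMMHC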
* marks the source's active call; other numbers are inactive results; ? = inconclusive; . = no result given; + = active, no number. Only some compounds are listed: those with a hit (about 2.4% of all), similar ones and a draw of the others.

SMILES	RanGTP-Impb inh	EBV gp42 inh	Runt-CBFb FRET	MEX-5 binding	LANA-H2A inh	Runt-SMMHC FRET
CC(=O)c1c(N2CCN(C)CC2)nc(=S)n(Cc2ccccc2)c1C	?	-13.0	62.5*	-0.8	1.4	82.9*
COc1ccc(-n2c(O)c(/C=N/NS(=O)(=O)c3cc(C)ccc3C)c3ccccc3c2=O)cc1OC	-2.2	-18.8	-5.2	-30.5*	-10.2	-77.2
CC(C)N1CCc2c(sc(NC(=O)CCc3ccccc3)c2C(N)=O)C1	130.3*	0.5	78.1*	-4.6	0.6	92.5*
Fc1cccc(CSc2nc3ncccc3[nH]2)c1	-1.2	-26.0	-2.5	2.3	2.5	3.1
N#C/C(=C\c1cc(Cl)c(OCc2ccc(Cl)cc2)c(Cl)c1)C(N)=O	-0.8	-13.8	2.7	2.1	6.8	3.5
Cc1nc(N2CCc3ccccc3C2)[nH]c(=O)c1Cc1ccccc1	1.7	-13.2	1.3	-0.3	11.5*	0.1
COc1ccc(NC(=O)Cn2ncc(Cl)c(Cl)c2=O)cc1S(=O)(=O)N1CCOCC1	4.8	60.7*	-3.9	0.5	-2.0	-7.7
CCOC(=O)c1cc2c(=O)n3ccccc3nc2n(Cc2ccco2)c1=NC(=O)c1ccccc1OCC	0.6	0.7	73.5*	-12.7	1.2	87.5*
CCCC(c1nnnn1C(C)(C)C)N1CCN(C(=O)c2ccco2)CC1 (stereo not drawn)	-0.7	-21.6	0.0	-3.0	-4.6	-0.5
CCC(=O)N(CCc1ccc(S(N)(=O)=O)cc1)C1CC(=O)N(c2ccc(OC)cc2)C1=O (stereo not drawn)	2.2	4.1	-0.1	0.8	-5.9	-2.6
O=S(=O)(NCc1cccnc1)c1ccc(Cl)s1	3.3	-14.1	-1.2	0.2	-2.2	0.5
CCN(CC)C(=O)C1CCN(Cc2ccc(Br)cc2)CC1	-5.6	2.1	-1.1	-1.9	-3.7	-5.3
CCCn1c(C)nc2c(c1=O)c1nc3ccccc3nc1n2CCC1=CCCCC1	1.4	-17.5	21.5	-4.0	-1.8	64.3*
CCN(CCn1cccn1)C(=O)c1cc(COc2ccccc2SC)on1	0.8	.	.	-1.7	5.8	.
CN(C(=O)CN1C(=O)S/C(=C\c2ccc(Cl)cc2)C1=O)C1CCS(=O)(=O)C1 (stereo not drawn)	7.4	.	.	0.8	11.3*	.
CCOc1ccc2nc(N3C(=O)/C(=C/c4ccc(Cl)cc4)NC3=S)sc2c1	-5.3	64.1*	-6.4	-4.4	.	-60.3
C[C@H](CO)N1C[C@H](C)[C@@H](CN(C)S(=O)(=O)c2ccc(F)cc2)Oc2c(NC(=O)Nc3ccc(C(F)(F)F)cc3)cccc2C1=O	.	.	.	.	-2.8	.
O=C(CNC(=O)c1cccc(F)c1)N/N=C/c1ccc([N+](=O)[O-])s1	-2.9	9.5	.	0.1	14.1*	-4.5
COc1cccc(C2C(C(=O)c3sc(C)nc3C)=C(O)C(=O)N2CCN2CCOCC2)c1OC (stereo not drawn)	3.4	-8.1	0.2	-0.5	-5.8	2.3
CCN(CC)CCN1C(=O)C(O)=C(C(=O)c2cccs2)C1c1ccccn1 (stereo not drawn)	68.1*	-10.0	5.4	-0.5	0.1	-1.7
CCN1C(=O)/C(=C\N2CCCc3ccccc32)SC1=S	9.7	-6.8	-1.8	-0.7	3.8	-0.2
CC(C)c1cc(C(=O)Nc2cc(Cl)ccc2O)no1	-4.6	1.6	0.0	0.5	12.6*	-2.1
CCC1=[N+](CC(=O)c2ccc(C)cc2)CCn2c(C)ccc21	44.4*	-24.0	-3.5	-0.3	-3.1	-14.6
COc1ccc(CCNC(=O)c2ccc(NS(=O)(=O)c3ccc4[nH]c(=O)[nH]c4c3)cc2)cc1	-2.7	.	.	-1.4	-2.8	.
O=C(Nc1ccc(N2CCCC2)cc1)C(Cl)c1ccccc1 (stereo not drawn)	1.6	-10.1	-3.0	3.1	28.2*	-3.9
SMILES	RanGTP-Impb inh	EBV gp42 inh	Runt-CBFb FRET	MEX-5 binding	LANA-H2A inh	Runt-SMMHC FRET
Cc1nnc(N2C(=O)C(O)=C(C(=O)c3ccco3)C2c2ccc(F)cc2)s1 (stereo not drawn)	-8.4	76.2*	5.8	-27.5*	0.8	-24.3
Cn1c(Cc2ccccc2)nnc1SCC(=O)NCCc1ccccc1	-1.0	-1.4	0.0	0.7	-2.2	-0.7
Cc1cc(C(=O)CCC(=O)Nc2ncccc2C)c(C)s1	-2.3	.	.	-2.3	-1.4	.
O=C1CC(=O)C(n2cncn2)C(c2cccc(Cl)c2)C1 (stereo not drawn)	0.4	-25.7	-1.1	-0.3	15.7*	-3.5
CC12CCC(=O)N1c1c(sc3nc(N4CCOCC4)c4c(c13)CCCC4)C(=O)N2 (stereo not drawn)	-1.0	-15.9	5.1	-2.5	-4.0	95.9*
C=CCc1cccc2cc(C(=O)Nc3ccc(S(=O)(=O)Nc4nnc(CC)s4)cc3)c(=O)oc12	3.1	73.1*	-1.9	0.6	7.8	-1.9
Clc1c(-c2ccccc2)nc2ccccn12	-0.6	.	.	0.4	3.5	.
CCOC(=O)c1cc2c(=O)n3ccccc3nc2n(Cc2ccco2)c1=NC(=O)c1cccnc1	2.7	3.5	52.0*	-13.1	2.6	46.5
Cc1ccc(/C=C2\Oc3c(ccc(O)c3CN3CCN(C)CC3)C2=O)cc1	21.9*	-43.6	3.4	?	3.8	90.0*
CCOC(=O)C(C#N)=C1CCN(Cc2ccccc2)CC1	51.2*	.	.	-0.5	9.0	.
O=C(O)C(Cc1ccccc1)N1C(=O)/C(=C/C=C/c2ccco2)SC1=S (stereo not drawn)	-3.3	-9.1	21.6	0.1	.	-23.1
CCc1cc2c(COC(=O)c3c(C)noc3C)cc(=O)oc2cc1O	17.7*	11.0	51.4*	1.5	1.4	86.5*
Cc1ccccc1-n1nc2c(c1NC(=O)c1cc3ccccc3oc1=O)CS(=O)C2 (stereo not drawn)	3.5	7.4	2.5	-1.0	2.9	4.9
CCCCCCc1c(C)c2ccc(OCC(=O)N[C@@H](Cc3ccccc3)C(=O)O)cc2oc1=O	-4.4	.	.	-4.3	-4.6	.
O=[N+]([O-])c1ccc(N=Nc2ncc[nH]2)cc1	-2.1	.	.	-32.2*	5.5	.
CCCCOc1cccc(C2C(C(=O)c3ccc(C)o3)=C(O)C(=O)N2c2nnc(C)s2)c1 (stereo not drawn)	-7.3	.	.	-14.4	.	.
COCC(C)NC(=O)c1cc(-c2ccccc2OC)on1 (stereo not drawn)	1.0	-6.7	1.0	1.9	21.3*	-2.1
COc1ccc(-c2cn[nH]c2-c2ccc(OCC(=O)NN)cc2O)cc1	-2.2	.	.	-10.8	2.9	.
O=c1/c(=C\c2cccnc2)sc2nc3ccccc3n12	0.0	-35.5	1.1	-2.2	.	-0.1
Cc1ccc(S(=O)(=O)c2ccc(NC(=O)c3c(F)cccc3F)cc2)cc1	1.8	.	.	0.1	-5.0	.
O=C(COc1ccccc1)NCC(c1ccco1)N1CCCCC1 (stereo not drawn)	4.8	.	.	-0.9	0.7	.
CCc1ccccc1NC(=O)CN1CCN(C(=O)CNC(=O)c2ccccc2F)CC1	.	.	.	.	+	.
COc1cccc(NC(=O)C2CC(=O)N(Cc3ccco3)C2)c1 (stereo not drawn)	.	.	.	.	2.6	.

Screening data as filed in PubChem.
